# APOBEC3G inh: APOBEC3G DNA deaminase inhibitors, primary screen, biochemical, fluorescence, single-stranded DNA substrate, uHTS; DNA dC->dU-editing enzyme APOBEC-3G (Homo sapiens), Q9HC16; recombinant A3G, ssDNA deamination FAM/TAMRA fluorescence; inhibition, % at 20 µM; hit rate 0.28% among 330,000;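 active means inhibition of at least 40% at 20 µM, with no more than 30% in the related APOBEC3A deaminase screen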;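 further: plate controls were DMSO wells with A3G for no effect and wells lacking A3G enzyme for full effect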
# PHOSPHO1 inh: PubChem AID 1565; Phosphoethanolamine/phosphocholine phosphatase (Homo sapiens), Q8TCT1; recombinant PHOSPHO1, absorbance phosphatase assay; inhibition, % at 13.3 µM; hit rate 1.1% among 290,000; in the data active means inhibition above about 60%
# APOBEC3A inh: APOBEC3A ssDNA deaminase inhibitors, primary screen, selectivity assay for APOBEC3G inhibitor project, biochemical, FAM/TAMRA oligo cleavage fluorescence | hit rate 0.41% among 330,000 | recombinant A3A, FAM/TAMRA ssDNA deamination fluorescence | DNA dC->dU-editing enzyme APOBEC-3A (Homo sapiens), P31941 | AID 493011, 2011 | inhibition, % at 20 µM;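 active means at least 40% inhibition at 20 µM here, with at most 30% in a related deaminase screen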;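 further: plate controls were A3A with DMSO for no effect and wells lacking A3A enzyme for full effect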
# TbMetRS inhib: T. brucei MetRS inhibitors, primary screen, biochemical, luminescence; inhibition, % at 11.9 µM; hit rate 0.4% among 360,000; purified T. brucei MetRS, ATP depletion, Kinase-Glo luminescence;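 active means inhibition above a per-plate cutoff of the control wells' mean inhibition plus 3 SD, cut at about 5.5% in these data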;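 further: 0% = DMSO wells median and 100% = median of wells with control inhibitor compound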
#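 Test system – parasite MetRS enzyme · Reagent – substrates ATP, L-methionine and bulk Escherichia coli tRNA · Doses – 11.9 µM compound single dose, 0.9% DMSO · Times – 15 min enzyme-compound preincubation, 2 h reaction, 10 min detection, 25 °C · Signal – Kinase-Glo luminescence, ATP depletion format · Controls – DMSO-only wells as low control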
# pCIP destab: p/CIP-EGFP fusion destabilizers, primary screen, fluorescence, F442A cells; decrease of EGFP signal, % at 10 µM; Q05BA5; AID 1984, 2009; 16 h; hit rate 0.01% among 290,000;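 active means EGFP signal decrease of at least 30% at 10 µM or well 3 SD below plate mean, unless failing retest; inactive means the rest, including hits failing retest or dose response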
# An asterisk follows results filed as active; nt = no result shown. Compounds with a hit are over-represented: about 1.8% of the library has one in this group of screens.
SMILES,APOBEC3G inh,PHOSPHO1 inh,APOBEC3A inh,TbMetRS inhib,pCIP destab
O=C(CSc1nnc2c3ccccc3c3ccccc3c2n1)Nc1ccccc1F,8.2,93.6*,4.1,0.4,-8.0
CN1CCN(C(=O)C2CCCN(S(=O)(=O)c3ccc(Cl)cc3)C2)CC1 (stereo not given),-6.8,65.4*,-2.3,-0.3,-3.7
O=C(C(=O)N1CCN(c2ccc(F)cc2)CC1)c1c[nH]c2ccccc12,-0.9,26.5,1.3,-0.2,-4.2
C=CCn1c(COc2ccccc2F)nnc1SCC(=O)NC(=O)NCc1ccco1,16.9,81.4*,24.5,-0.5,-18.7
CSc1ncc(Cl)c(C(=O)Nc2ccc(NC(C)=O)cc2)n1,-3.4,60.0*,0.3,-0.3,2.2
CCN(CC)Cc1ccc(NC(=O)c2sc3cc(Cl)ccc3c2Cl)cc1,10.5,60.5*,-0.2,-0.4,-3.7
CCOC(=O)c1c(NC(=O)c2c(C(=O)O)cccc2[N+](=O)[O-])sc(C)c1C,-6.3,49.0,-2.7,-0.5,-2.8
Cc1cc(=O)oc2c3c4c(cc12)OCCN4CCC3,-2.8,-18.9,-2.7,0.1,-21.6
O=C1CCC([N+](=O)[O-])C(c2ccc3c(c2)OCO3)N1 (stereo not given),-8.8,8.9,-4.6,0.1,9.3
Cc1cc(C)n(CC(O)COc2ccc(Cl)cc2Cl)n1 (stereo not given),-5.7,23.9,-4.0,1.8,4.7
Cc1nn(CC(=O)NC(=O)NC2CCCC(C)C2C)c(=O)c(C#N)c1C (stereo not given),-8.1,nt,-0.5,-0.2,nt
C/C=C(\C)C(=O)Nc1cccc(C2=NOC3(C2)C[C@@H](C(N)=O)N(C(=O)/C(C)=C/C)C3)c1 (stereo not given in full),-10.7,39.7,-3.4,1.0,6.1
CCn1c(CSc2nc3ccccc3s2)nnc1SCC(=O)c1ccc(O)cc1O,-6.4,83.3*,-2.1,0.3,0.5
CCCCNC(=O)CC1N=C2c3ccccc3N=C(SCC(=O)Nc3ccc(OC)cc3)N2C1=O (stereo not given),-4.5,18.1,-5.5,0.8,45.9*
Cc1cc(NC(=O)CSc2nnc(-c3ccc(Br)o3)n2Cc2ccccc2)no1,-3.4,66.1*,0.0,-0.6,1.0
O=C(O)CNC(=O)CC1S/C(=N/N=C2/NC(=O)CS2)NC1=O (stereo not given),-0.3,-86.0,-3.0,0.5,-4.5
Cc1ccc(/C=N/NC(=S)N2CCOCC2)cc1,-3.9,61.7*,-2.1,0.3,4.3
CC(CCc1ccccc1)NS(=O)(=O)c1ccc(Cl)c(C(=O)O)c1 (stereo not given),-0.9,6.5,2.8,0.2,-1.9
Cc1ccc(C2=NNC(C(O)C(O)C(O)CO)S2)cc1 (stereo not given),-6.1,83.5*,-1.6,0.1,-13.7
CC(=O)Nc1nc(=S)ss1,3.4,78.7*,-6.6,-0.2,-13.8
COc1ccc(OC)c(CCNC(=O)C(C)n2nc(C)c3c(C)n(-c4ccccc4)nc3c2=O)c1 (stereo not given),3.9,70.1*,-0.4,-0.8,-9.6
C1CCN(CC2CCCCN2)CC1 (stereo not given),nt,nt,nt,-0.2,nt
Cc1nn(CCc2nc(-c3ccco3)cs2)c2[nH]c(=O)cc(C(F)(F)F)c12,48.1,77.4*,61.6,-0.7,-8.5
COC(=O)c1ccc(-n2nnnc2SC)cc1,15.0,81.2*,1.3,-0.9,4.9
CNC1(C(N)=O)CCNCC1,-9.0,-3.4,-3.2,-1.0,38.8*
SMILES,APOBEC3G inh,PHOSPHO1 inh,APOBEC3A inh,TbMetRS inhib,pCIP destab
COc1ccc2c(c1)c(C(=O)CNc1nc(C)cs1)c(C)n2C,4.8,81.2*,18.0,-0.9,3.3
O=C(COc1ccc2c(-c3ccccc3)cc(=O)oc2c1)Nc1cccnc1,-12.2,45.3,4.5,-0.2,-15.4
COC(=O)[C@H](CC(C)C)NC(=O)/C=C/[C@H]1O[C@@H](n2ccc(=O)[nH]c2=O)[C@H](O)[C@@H]1O,nt,nt,nt,-0.3,nt
O=C(Nc1ccc(C(=O)N2CCOCC2)cc1)c1cc(-c2cccnc2)nc2ccc(Cl)cc12,-5.8,50.7,-0.4,-1.1,-2.6
COc1ccc(S(=O)(=O)NCC(=O)NCc2cc(=O)n(C)c(=O)n2C)cc1C,-4.7,2.8,-1.2,0.3,5.1
O=C(NCc1ccccn1)C1CCC(CNS(=O)(=O)c2cccc3nsnc23)CC1 (stereo not given),-5.2,62.7*,-8.6,-0.1,-0.3
COc1ccc2nc(SCC(=O)NCc3ccc(OC)c(OC)c3)[nH]c2c1,-6.6,15.1,-1.1,0.3,1.1
Cc1csc(NC(=O)CSc2nnc(-c3ccoc3C)n2C(C)c2ccccc2)n1 (stereo not given),-7.2,19.9,-0.3,-0.1,-7.5
Cn1c(SCC(=O)Nc2ccc3cn[nH]c3c2)nnc1-c1cccs1,-6.1,-26.5,0.3,0.5,-5.8
O=C(Nc1cc(C(F)(F)F)ccc1N1CCOCC1)C1Cc2ccccc2CN1C(=O)c1ccco1 (stereo not given),4.6,65.2*,11.1,-0.3,-4.3
CCCC(C)C(=O)OCC(=O)NCc1ccc(OC)c(OC)c1 (stereo not given),-1.9,32.5,2.9,-0.3,-1.2
CN(CC(=O)NCC1CCCO1)S(=O)(=O)c1ccc2ccccc2c1 (stereo not given),nt,nt,nt,0.3,nt
COc1ccc(CNC(=S)Nc2cccc(F)c2)cc1,-4.8,nt,-7.5,0.1,-32.7
O=C(Cc1ccccc1)Nc1ccc(NC(=O)c2ccc(Br)cc2)cc1,-2.4,13.9,-0.2,-1.2,5.6
OCC[C@H]1C[C@H](O)[C@@H](O)[C@]2(CCc3ccccc3CO2)O1,-7.0,nt,-1.0,-0.3,nt
CCC(=O)n1nc(-c2ccco2)nc1N,-0.8,66.8*,3.3,-0.2,-12.8
S=C(Nc1cccc(Cl)c1Cl)Nn1cnnc1,-1.3,-11.1,-0.9,-0.1,9.3
CCN(C(=O)COC(=O)c1ccc(F)c(S(=O)(=O)N2CCOCC2)c1)C1CCS(=O)(=O)C1 (stereo not given),-5.5,36.6,2.6,0.1,5.9
CC1=C(C(=O)N(C)C)CC(CC(=O)NCCCN(C)C)C(=O)N1CCC1=CCCCC1 (stereo not given),nt,nt,nt,0.8,nt
CCOC(=O)C1(Cc2cccc(Cl)c2)CCCN(C(=O)c2ccc(C)nc2)C1 (stereo not given),-3.6,62.8*,0.7,-0.9,-13.5
Cc1ccc2c(c1C)NC(C(=O)O)C1CC=CC21 (stereo not given),85.3,61.9*,95.7,-0.6,-7.9
CCn1c(SCC(=O)c2cccs2)nnc1-c1cccs1,-0.3,70.5*,-0.6,0.1,-2.8
O=c1c2ccccc2nc(N/N=C/c2c(O)ccc3ccccc23)n1O,-7.6,65.6*,0.6,-1.1,12.4
CCCc1cc2c(cc1N(C)S(=O)(=O)c1ccccc1)OCO2,nt,nt,nt,-0.3,nt

# From PubChem
